The results in this text go back to ChEMBL document CHEMBL4837222, “Design and synthesis of novel benzothiophene analogs as selective estrogen receptor covalent antagonists against breast cancer” (Eur J Med Chem, 2021).

Series [1] concerns MCF7. As to the kind of experiment: Downregulation of ERalpha expression in human MCF7 cells at 5 uM incubated for 24 hrs by DAPI staining based immunofluorescence microscopy. The format is functional, cell-based. In outline:
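MCF-7 cells on glass slides treated 24 h at 5 µM, washed with PBS and fixed with pre-cooled acetone. ERα immunostained with a red fluorescent label, nuclei counterstained with DAPI; ERα fluorescence intensity quantified.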

The target in series [2] is T1, Estrogen receptor (Homo sapiens) (UniProt P03372).
T1 sequence (whole entry): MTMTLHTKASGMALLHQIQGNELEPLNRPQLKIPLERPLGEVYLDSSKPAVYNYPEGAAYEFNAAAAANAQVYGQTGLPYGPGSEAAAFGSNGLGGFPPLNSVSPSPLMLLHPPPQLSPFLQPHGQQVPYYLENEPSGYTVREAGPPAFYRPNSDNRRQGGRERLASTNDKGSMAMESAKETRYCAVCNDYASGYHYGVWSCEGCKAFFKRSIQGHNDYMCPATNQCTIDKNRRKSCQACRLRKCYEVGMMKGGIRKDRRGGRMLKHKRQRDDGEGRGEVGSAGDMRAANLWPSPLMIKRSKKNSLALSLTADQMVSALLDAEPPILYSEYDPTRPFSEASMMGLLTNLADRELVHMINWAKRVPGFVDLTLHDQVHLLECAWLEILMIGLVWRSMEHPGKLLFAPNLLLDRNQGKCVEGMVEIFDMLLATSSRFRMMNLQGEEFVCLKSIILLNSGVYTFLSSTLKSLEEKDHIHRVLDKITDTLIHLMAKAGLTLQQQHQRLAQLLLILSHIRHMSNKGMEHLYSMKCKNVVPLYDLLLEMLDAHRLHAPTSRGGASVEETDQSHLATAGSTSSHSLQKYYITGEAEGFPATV
The series can be described thus: Covalent antagonist activity at ERalpha receptor in human ishikawa cells assessed as suppression of E2-stimulated PGR expression at 0.25 to 10 uM measured after 3 days by RT-PCR analysis. The format is cell-based. As to conditions: filed as antagonist, dose 0.25-10 µM, time 3.0 day. In outline:
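Ishikawa cells stimulated with E2 and exposed 3 days to compound at 0.25, 0.5, 1 and 10 µM. PGR mRNA quantified by SYBR Green real-time PCR, normalised to GAPDH, ΔΔCT method.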

Another series addresses T2, Estrogen receptor (Homo sapiens, UniProt P03372).
T2 sequence (P03372 whole entry): T1 sequence (whole entry)
The series can be described thus: Induction of ERalpha activity in human ishikawa cells assessed as induction of cell proliferation at 156 to 5000 nM measured after 3 days. The format is cell-based. As to conditions: 72 h, 5 µM, dose 156-5000 nM, time 3 day.

Series [3] deals with MCF7. As to the kind of experiment: Induction of apoptosis in human MCF7 cells assessed as late apoptotic cells at 1 uM incubated for 24 hrs by AnnexinV-FITC/propidium iodide staining based flow cytometric analysis (reference value: 0.7%). The format is functional. On the technique in general: Flow cytometry measures light scatter and fluorescence of single cells or particles in a stream.

Series [4] deals with MCF7. As to the kind of experiment: Induction of apoptosis in human MCF7 cells assessed as necrotic cells at 5 uM incubated for 24 hrs by AnnexinV-FITC/propidium iodide staining based flow cytometric analysis (reference value: 0.4%). The format is functional.
The test system of series [5] is MCF7. The series can be described thus: Induction of apoptosis in human MCF7 cells assessed as necrotic cells at 10 uM incubated for 24 hrs by AnnexinV-FITC/propidium iodide staining based flow cytometric analysis (reference value: 0.4%). The format is functional.
The subject of series [6] is MCF7. The series can be described thus: Cell cycle arrest in human MCF7 cells assessed as accumulation at S phase at 1 uM measured after 48 hrs by propidium iodide staining based flow cytometric analysis (reference value: 63.32%). The format is functional.
Series [7] has as its system MCF7. As to the kind of experiment: Cell cycle arrest in human MCF7 cells assessed as accumulation at G0/G1 phase at 10 uM measured after 48 hrs by propidium iodide staining based flow cytometric analysis (reference value: 24.44%). The format is functional.
A short description of series [8]: Half life in rat plasma. The format is ADME, cell-free.

Activity calls are given as the source filed them. The rule behind the calls is not given here.

By half-life is commonly meant the time in which the quantity being followed falls by half. With `O=C(/C=C/CNCCOc1ccc(Oc2c(-c3ccc(F)cc3)sc3cc(O)ccc23)cc1)N1CCC1`, the inhibition result (with MCF7 [1]; in [2]) was “Active” each time. Also, the Activity entry at Estrogen receptor is given as “Not Active”; with MCF7 [3], 1.2%; in the series on MCF7 [4], 0.4%; in the series with MCF7 [5] it was 0.5%; in the series with MCF7 [6], 51.43%; in the series on MCF7 [7], 42.95%. Moreover, the half-life in series [8] was found to be 17 h.
